Published values pooled from the literature.
Each line is one published result; the experiments were not run side by side.
Target: Acetylcholinesterase (ACHE, Homo sapiens, UniProt P22303)

c1ccc(C(NCCNC(c2ccccc2)c2ccccc2)c2ccccc2)cc1  inhibition (enzyme activity, inhibitor; 10 µM): 13%
O=C(Nc1cccnn1)N1CCN([C@@H]2CCOc3cc(C(F)(F)F)ccc32)CC1  inhibition (enzyme activity, inhibitor; 20 µM): -3%
COCc1c(-c2cc3cc(C)cc(OC)c3s2)c2c(N)ncnn2c1CN1CCNC(=O)C1  inhibition (enzyme activity, inhibitor; 10 µM): -1%
Clc1ccc2c(C3CCN(CCc4c[nH]c5ccccc45)CC3)c[nH]c2c1  inhibition (enzyme activity, inhibitor; 10 µM): 4%
O=C1CN(C(=O)CCn2ccnc2)CC(O)CN1CCc1ccccc1 (stereo not drawn)  inhibition (enzyme activity, inhibitor, Ellman; 10 µM): 21.6%
Nc1ncc(-c2nc(N3CCOCC3)nc(N3CCOCC3)n2)c(C(F)F)n1  remaining activity (enzyme activity, inhibitor; 10 µM): 98%
O=C(O)c1ccccc1O  inhibition (enzyme activity, inhibitor, Ellman; 20 µM): 1.3%
CN(CCN1CCC(OC(=O)Nc2ccccc2-c2ccccc2)CC1)C(=O)c1ccc(CN2CCC(C(N)=O)CC2)cc1  inhibition (enzyme activity, inhibitor; 1 µM): 9%
COc1ccc2c(c1)[nH]c1c(C)nccc12  inhibition (enzyme activity, inhibitor, Ellman; 1 µM): 33.8%
CCN1C(=O)C=CC1=O  inhibition (enzyme activity, inhibitor; 30 µM): ~20%
Cc1ncc(C)n2nc(/C=C/c3nc(N4CCCC4)cc(N4CCOCC4)n3)nc12  inhibition (enzyme activity, inhibitor; 10 µM): 4%
COc1ccc(S(=O)(=O)N2CCCCC2)cc1C  inhibition (ligand displacement, radioligand; 10 µM): < 30%
C[C@H](C(=O)N[C@H]1COc2ccccc2[C@@H]1S(C)(=O)=O)c1ccc(F)cc1  inhibition (enzyme activity, inhibitor; 10 µM): 1%
CCOP(=O)(OCC)Oc1ccc([N+](=O)[O-])cc1  kinact/KI (enzyme activity, inhibitor): 1510 M⁻¹ s⁻¹
C=CCn1c2cc(OC(=O)CCN3CCN(Cc4ccccc4)CC3)ccc2c2ccnc(C)c21  inhibition (enzyme activity, inhibitor, Ellman; 1 µM): 36.4%
